Results on nine compounds are retold here after ChEMBL document CHEMBL4024721, “C-2 (E)-4-(Styryl)aniline substituted diphenylpyrimidine derivatives (Sty-DPPYs) as specific kinase inhibitors targeting clinical resistance related EGFRT790M mutant” (Bioorg Med Chem, 2017).

The structures appear in SMILES notation.

For assay [1], the target named is Epidermal growth factor receptor (Homo sapiens, UniProt P00533, L858R/T790M).
For assay [2], the system named is HCC827. In words: Antiproliferative activity against human HCC827 cells harboring EGFR del E746 to A750 mutant assessed as decrease in cell viability after 72 hrs by MTT assay. It counts as functional, cell-based. To be noted: HCC827, 72 h. Background: Formazan colour is commonly taken as a measure of viable cells.
The nature of assay [3]: Antiproliferative activity against NHBE cells assessed as decrease in cell viability after 72 hrs by MTT assay. The conditions noted are these: Homo sapiens. It counts as ADME, cell-based.
In assay [4] the test system is A-431. In words: Antiproliferative activity against human A431 cells harboring wild type EGFR assessed as decrease in cell viability after 72 hrs by MTT assay. It counts as ADME, cell-based. The conditions noted are these: A-431, 72 h.
Assay [5] has as its system A549. The assay can be described thus: Antiproliferative activity against human A549 cells harboring EGFR K-ras mutant assessed as decrease in cell viability after 72 hrs by MTT assay. It counts as functional, cell-based. To be noted: A549, 72 h.
Assay [6] deals with Epidermal growth factor receptor (Homo sapiens, UniProt P00533). It counts as ADME.
The test system of assay [7] is NCI-H1975. In words: Antiproliferative activity against human NCI-H1975 cells harboring EGFR T790M/L858R double mutant assessed as decrease in cell viability after 72 hrs by MTT assay. It counts as functional, cell-based. The conditions noted are these: NCI-H1975, 72 h.
Assay [8] has as its system Epidermal growth factor receptor (Homo sapiens), P00533 [L858R,T790M]. In words: Potency index, ratio of gefitinib IC50 to test compound IC50 for recombinant human EGFR T790M/L858R double mutant (695 to end residues).
Assay [9] concerns NCI-H1975. In words: Induction of apoptosis in human NCI-H1975 cells harboring EGFR T790M/L858R double mutant assessed as early apoptotic cells at 8 uM after 72 hrs by annexin V/FITC staining-based flow cytometric method relative to control. It counts as functional. Put shortly:
(§1)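 H1975 cells (ATCC), grown as monolayers at 37 °C in humidified 5% CO2, were incubated with compound at the indicated concentrations for 72 h. They were then stained with annexin V/FITC and analysed by flow cytometry. The data shown come from one representative experiment.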
(In general: Flow cytometry measures light scatter and fluorescence of single cells or particles in a stream.)

Assay [10] has as its system NCI-H1975. In words: Induction of apoptosis in human NCI-H1975 cells harboring EGFR T790M/L858R double mutant after 72 hrs by annexin V/FITC staining-based flow cytometric method. It counts as functional, cell-based. A digest of the protocol:
as §1

For assay [11], the system named is NCI-H1975. The assay can be described thus: Induction of apoptosis in human NCI-H1975 cells harboring EGFR T790M/L858R double mutant assessed as viable cells at 8 uM after 72 hrs by annexin V/FITC staining-based flow cytometric method relative to control. It counts as functional. To be noted: NCI-H1975, 72 h, read-out: Activity. Put shortly:
as §1

The subject of assay [12] is NCI-H1975. In words: Induction of apoptosis in human NCI-H1975 cells harboring EGFR T790M/L858R double mutant assessed as viable cells at 4 uM after 72 hrs by annexin V/FITC staining-based flow cytometric method relative to control. It counts as functional. To be noted: NCI-H1975, 72 h, read-out: Activity. Put shortly: as §1
Assay [13] concerns NCI-H1975. The assay can be described thus: Induction of apoptosis in human NCI-H1975 cells harboring EGFR T790M/L858R double mutant assessed as late apoptotic cells at 8 uM after 72 hrs by annexin V/FITC staining-based flow cytometric method relative to control. It counts as functional. A digest of the protocol:
as §1

The test system of assay [14] is NCI-H1975. In words: Induction of apoptosis in human NCI-H1975 cells harboring EGFR T790M/L858R double mutant assessed as necrotic cells at 8 uM after 72 hrs by annexin V/FITC staining-based flow cytometric method relative to control. It counts as functional. A digest of the protocol:
as §1

Assay [15] deals with NCI-H1975. In words: Induction of apoptosis in human NCI-H1975 cells harboring EGFR T790M/L858R double mutant assessed as late apoptotic cells at 4 uM after 72 hrs by annexin V/FITC staining-based flow cytometric method relative to control. It counts as functional. Put shortly:
as §1

For assay [16], the system named is NCI-H1975. The assay can be described thus: Induction of apoptosis in human NCI-H1975 cells harboring EGFR T790M/L858R double mutant assessed as late apoptotic cells at 1 uM after 72 hrs by annexin V/FITC staining-based flow cytometric method relative to control. It counts as functional. A digest of the protocol:
as §1

Assay [17] concerns NCI-H1975. In words: Induction of apoptosis in human NCI-H1975 cells harboring EGFR T790M/L858R double mutant assessed as early apoptotic cells at 1 uM after 72 hrs by annexin V/FITC staining-based flow cytometric method relative to control. It counts as functional. A digest of the protocol:
as §1

Assay [18] has as its system NCI-H1975. In words: Induction of apoptosis in human NCI-H1975 cells harboring EGFR T790M/L858R double mutant assessed as viable cells at 1 uM after 72 hrs by annexin V/FITC staining-based flow cytometric method relative to control. It counts as functional. The conditions noted are these: NCI-H1975, 72 h, read-out: Activity. A digest of the protocol:
as §1

The subject of assay [19] is NCI-H1975. The assay can be described thus: Induction of apoptosis in human NCI-H1975 cells harboring EGFR T790M/L858R double mutant assessed as necrotic cells at 4 uM after 72 hrs by annexin V/FITC staining-based flow cytometric method relative to control. It counts as functional. Put shortly:
as §1

In assay [20] the test system is NCI-H1975. In words: Induction of apoptosis in human NCI-H1975 cells harboring EGFR T790M/L858R double mutant assessed as early apoptotic cells at 4 uM after 72 hrs by annexin V/FITC staining-based flow cytometric method relative to control. It counts as functional. A digest of the protocol: as §1
For assay [21], the system named is NCI-H1975. The assay can be described thus: Induction of apoptosis in human NCI-H1975 cells harboring EGFR T790M/L858R double mutant assessed as necrotic cells at 1 uM after 72 hrs by annexin V/FITC staining-based flow cytometric method relative to control. It counts as functional. A digest of the protocol: as §1

The IC50 is the concentration needed to halve the response being measured. Turning to `C=CC(=O)Nc1cccc(Nc2nc(Nc3ccc(/C=C/c4cc(OC)cc(OC)c4)cc3)ncc2Cl)c1`, the IC50 in [1] came out at 0.0157 µM; in assay [2], 3.32 µM; in assay [3], 9.18 µM; in [4] it was 1.78 µM; in [5], 6.84 µM; in [6], 0.216 µM. The IC50 in assay [7] was determined as 3.76 µM. Further, the Ratio IC50 in assay [8] was 45 to 177.

With `C=CC(=O)Nc1cccc(Nc2nc(Nc3ccc(/C=C/c4cc(Cl)cc(Cl)c4)cc3)ncc2F)c1`, the IC50 was 0.0142 µM in [1]; 10.8 µM in assay [2]; 5.42 µM in assay [3]; 1.29 µM in assay [4]; 7.01 µM in assay [5]; 0.388 µM in assay [6]. For the same compound, the IC50 in assay [7] was 6.98 µM. Further, the Ratio IC50 in [8] lay within 45 to 177.

`C=CC(=O)Nc1cccc(Nc2nc(Nc3ccc(/C=C/c4cc(C)cc(C)c4)cc3)ncc2Cl)c1`: the IC50 in assay [1] worked out at 0.0265 µM; in [2] it was 4 µM; in assay [3] it was 17 µM; in [4], 5.56 µM; in assay [5] it was 5.59 µM; in [6], 0.607 µM. For the same compound, the IC50 in assay [7] came out at 2.32 µM. Besides, in [8], the Ratio IC50 lay within 45 to 177.

For the compound `C=CC(=O)Nc1cccc(Nc2nc(Nc3ccc(/C=C/c4cc(Cl)cc(Cl)c4)cc3)ncc2Cl)c1`, the IC50 in assay [1] was 0.0113 µM; in [2] it was 9.16 µM; in assay [3], 35.2 µM; in [4], 6.56 µM; in assay [5], 15.8 µM; in assay [6] it was 1.04 µM. Besides, the IC50 in [7] was 6.98 µM. Besides, the Ratio IC50 in [8] is 45 to 177.

`C=CC(=O)Nc1cccc(Nc2nc(Nc3ccc(/C=C/c4ccc(C)cc4C)cc3)ncc2F)c1`: the IC50 in [1] is 0.0081 µM; in assay [2] it was over 20 µM; in [3], 10.4 µM; in assay [4], 3.11 µM; in [5], 1.32 µM; in [6], 0.387 µM. For the same compound, the IC50 in assay [7] was found to be 7.16 µM. Moreover, the Ratio IC50 in assay [8] is 45 to 177.

Take `C=CC(=O)Nc1cccc(Nc2nc(Nc3ccc(/C=C/c4cc(C)cc(C)c4)cc3)ncc2F)c1`: the Activity in [9] is 3.7%; in assay [10], “Dose-dependent effect”; in [13], 76.1%; in assay [14], 13.2%; in assay [15], 25.8%; in assay [16], 22.7%. The Activity in [17] is 17.7%; in [19] it was 1.4%; in [20] it was 27.1%; in assay [21], 3.7%. The IC50 came to 0.011 µM in assay [1]; 2.07 µM in [2]; 22.5 µM in assay [3]; 10.6 µM in assay [4]; 12.8 µM in [5]; 0.539 µM in assay [6]. Further, the IC50 in assay [7] came to 2.91 µM. Besides, the viability at 8 µM in [11] was found to be 7%. Also, the viability at 4 µM in assay [12] was found to be 45.7%. Also, the viability at 1 µM in assay [18] was found to be 55.9%. Also, the Ratio IC50 in [8] lay in the range of 45 to 177.

In the case of `C=CC(=O)Nc1cccc(Oc2nc(Nc3ccc(/C=C/c4cc(C)cc(C)c4)cc3)ncc2Cl)c1`, the IC50 in [1] is 0.0224 µM; in [2], 11.7 µM; in assay [3], 6.07 µM; in assay [4] it was 4.71 µM; in assay [5] it was 10.8 µM; in [6], 0.087 µM. For the same compound, in assay [7], the IC50 is 13.7 µM. In addition, the Ratio IC50 in assay [8] was in the range of 45 to 177.

As for `C=CC(=O)Nc1cccc(Nc2nc(Nc3ccc(N4CCN(C(C)=O)CC4)cc3OC)ncc2C(F)(F)F)c1` [ROCILETINIB], the IC50 in assay [2] was found to be 0.031 µM; in [3], 23.8 µM; in [4], 1.79 µM; in assay [5], 3.24 µM; in [7], 0.137 µM.

In the case of `C=CC(=O)Nc1cccc(Nc2nc(Nc3ccc(/C=C/c4ccc(C)cc4C)cc3)ncc2Cl)c1`, the IC50 in assay [1] was 0.0068 µM; in assay [2], 9.71 µM; in [3], 15.8 µM; in assay [4], 3.16 µM; in assay [5] it was 4.94 µM; in [6], 0.996 µM. The IC50 in assay [7] stood at 4.39 µM. Also, in [8], the Ratio IC50 was 45 to 177.
